Data taken from the RNAGym collection of RNA variant scans (doi:10.1126/science.aae0568).
Fewer inactive variants are shown than the library holds.

B1: tRNA (parent)
chain: GUUCCGUUGGCGUAAUGGUAACGCGUCUCCCUCCUAAGGAGAAGACUGCGGGUUCGAGUCCCGUACGGAACG

Variants of: B1
Experiment: yeast fitness relative to wild type (ratio to wild type); higher = fitter; tRNA-Arg(CCU), competitive growth, 37 C, YPD
Outline: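 Start and end populations of a pooled competition were compared by 100-nucleotide paired-end sequencing of gene amplicons. The Saccharomyces cerevisiae strains carried tRNA-Arg(CCU) gene variants at the native genomic locus, synthesised with a 3% per-site mutation rate at 69 sites, and competed in YPD at 37°C for 24 hours in six parallel replicates. Darwinian fitness relative to wild type was based on the change in genotype frequencies. Genotypes required ≥ 100 starting reads, and estimates < 0.5 were set to 0.5.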
In the case of G25A C60U, the yeast fitness is reported as 0.808. Variant G25C A43U A45G has a yeast fitness of 0.518. With G25C C34G A45U the yeast fitness was ≤ 0.5. In the case of G25C C34U G56A, the yeast fitness is reported as ≤ 0.5. For G25C C29A G52A C66U, the yeast fitness was ≤ 0.5. For G25A U32A U53A A70C, the yeast fitness was ≤ 0.5. Variant G25A G41A C49U A69U has a yeast fitness of 0.574. With G25A C30G U59C C66A the yeast fitness was ≤ 0.5. Work on G25C A42U yielded a yeast fitness of 0.869. For G25C C34G A57G, the yeast fitness was ≤ 0.5. Work on G25A C62A A65C yielded a yeast fitness of 0.517. In the case of G25C A37U G48A C61U, the yeast fitness is reported as ≤ 0.5. In the case of G25A G38C G48A C60U, the yeast fitness is reported as ≤ 0.5. Work on G25A G48C C62A yielded a yeast fitness of 0.611. Variant G25C C33A A57U A69U has a yeast fitness of 0.548. For G25A U32C G41A, the yeast fitness was 0.546. With G25C C31G C34G A57C the yeast fitness was ≤ 0.5. With G25C A40G U47A A57C G63A the yeast fitness was ≤ 0.5. With G25C G38C C49U A57U C66A the yeast fitness was 0.571. For G25C C29G A43G C49G, the yeast fitness was 0.647. With G25A U32A U54G G56A the yeast fitness was ≤ 0.5. Work on G25C G39A G58C yielded a yeast fitness of 0.663. With G25C G39C G44C C49U C60U G68C the yeast fitness was ≤ 0.5. G25A C31U G38C G48A gave a yeast fitness of 0.651. In the case of G25A C30G G58C C66A, the yeast fitness is reported as ≤ 0.5. Work on G25A C31U G38C C62U yielded a yeast fitness of 0.697. Variant G25A C49U A70C has a yeast fitness of 0.845. In the case of G25A G44C G52A C62G A69G, the yeast fitness is reported as ≤ 0.5. For G25A C34U A65U, the yeast fitness was 0.671. G25C C49U G63A gave a yeast fitness of 0.83. For G25A G52U U54C, the yeast fitness was ≤ 0.5. In the case of G25A G52A, the yeast fitness is reported as 0.572. G25A G52U showed a yeast fitness of 0.627. For G25A C33A A40G A70C, the yeast fitness was ≤ 0.5. Work on G25A C30A G67U yielded a yeast fitness of 0.776. In the case of G25C C31G, the yeast fitness is reported as 0.704. For G25C C31A, the yeast fitness was 0.677. For G25C C31G C61G C66G, the yeast fitness was 0.674. For G25A C31G A45U, the yeast fitness was 0.612. For G25A U59A, the yeast fitness was 1.06. With G25A G39C A57C the yeast fitness was ≤ 0.5. For G25C G38C C60G, the yeast fitness was 0.747. In the case of G25A G41A A70U, the yeast fitness is reported as 0.713. G25C C62G gave a yeast fitness of 0.877. G25C C46A G58A G63U showed a yeast fitness of 0.604. G25C G38A showed a yeast fitness of 0.951. With G25A C31U A43C A57C the yeast fitness was ≤ 0.5. Variant G25C A69U has a yeast fitness of 0.929. G25A C62U G68A gave a yeast fitness of 0.641. G25C C34G showed a yeast fitness of 0.551. G25C C66A showed a yeast fitness of 0.677. Variant G25C C66U has a yeast fitness of 0.972. Work on G25C C66G yielded a yeast fitness of 0.639. With G25C C29U C34G the yeast fitness was ≤ 0.5. G25C C55U A69U gave a yeast fitness of 0.609. Variant G25A G50C U54C has a yeast fitness of 0.627. With G25A C46U G50C the yeast fitness was 0.556. G25A G48A gave a yeast fitness of 0.981. For G25A C49U C55U, the yeast fitness was 0.683. For G25C C29G, the yeast fitness was 0.703. G25C C29U gave a yeast fitness of 0.688. With G25A G41A C61A A65U the yeast fitness was ≤ 0.5. With G25C C29G A40U the yeast fitness was ≤ 0.5. Work on G25A G44C yielded a yeast fitness of 1.04. With G25C A65G the yeast fitness was 1. G25A C31A A45C G50A gave a yeast fitness of 0.536. G25C C66U A69C gave a yeast fitness of 0.685. Variant G25C C29A A65U has a yeast fitness of 0.558. With G25A C31G C55G the yeast fitness was ≤ 0.5. Variant G25A U32A C46U A57U has a yeast fitness of 0.609. For G25A C29U C66U, the yeast fitness was 0.747. With G25C G41C A42U C49A the yeast fitness was ≤ 0.5. G25C A40C C49U gave a yeast fitness of 0.76. In the case of G25C G39C G52C G58C, the yeast fitness is reported as ≤ 0.5. With G25C C29U A65C A70U the yeast fitness was ≤ 0.5. G25C C31A A65C showed a yeast fitness of 0.678. In the case of G25A G68A, the yeast fitness is reported as 1.02. With G25A G41C G58A the yeast fitness was 0.975. For G25C C29G U32G A43U G50A, the yeast fitness was ≤ 0.5. G25A U28A A43U showed a yeast fitness of 0.835. In the case of G25A G50A C66U, the yeast fitness is reported as 0.629. G25A C46A showed a yeast fitness of 0.876. In the case of G25A C55G U59A G63A, the yeast fitness is reported as ≤ 0.5. With G25C C30U A70C the yeast fitness was 0.596. For G25C C34G G51A, the yeast fitness was ≤ 0.5. With G25A C29U the yeast fitness was 0.997. Work on G25C C29G C30U C49G yielded a yeast fitness of 0.61. In the case of G25A C60A A69G, the yeast fitness is reported as ≤ 0.5. With G25A U32A the yeast fitness was 0.744. G25C C49U G51A gave a yeast fitness of 0.568. Variant G25C C30U A69C has a yeast fitness of 0.606. In the case of G25C A43C C49U, the yeast fitness is reported as 0.632. In the case of G25A G38C A42C, the yeast fitness is reported as ≤ 0.5. G25A U47G C49A gave a yeast fitness of 0.548. With G25C G41C A70C the yeast fitness was 0.559. With G25A U26G the yeast fitness was 0.805. Variant G25A U26C has a yeast fitness of 0.947. Variant G25C C31A A69C has a yeast fitness of 0.585. G25C C31G C62U showed a yeast fitness of 0.737. Work on G25A U26A C31U G38A A42G A43U G67C yielded a yeast fitness of 0.613. In the case of G25C C49U G51A A65C A69C, the yeast fitness is reported as ≤ 0.5. G25C C49G gave a yeast fitness of 0.781. For G25C C31U U32A, the yeast fitness was ≤ 0.5. G25C C60G gave a yeast fitness of 0.665. G25A C61U G63C gave a yeast fitness of 0.528. In the case of G25A C55A, the yeast fitness is reported as 0.725. For G25A C55U, the yeast fitness was 0.84. Variant G25A G41A G56A has a yeast fitness of 0.871. With G25C C29A U32A A65U the yeast fitness was ≤ 0.5. G25C G39A showed a yeast fitness of 0.787. G25C C61A showed a yeast fitness of 0.75. In the case of G25C A57G, the yeast fitness is reported as 0.892. For G25A G51C, the yeast fitness was 0.575. With G25C C34U A37U A40U the yeast fitness was ≤ 0.5. With G25A C34U A43U the yeast fitness was ≤ 0.5. In the case of G25C C27A C30G, the yeast fitness is reported as ≤ 0.5. With G25A C60A C66U the yeast fitness was ≤ 0.5. In the case of G25C A42C C61U, the yeast fitness is reported as ≤ 0.5. With G25A U47C G56C C60U A70U the yeast fitness was ≤ 0.5. In the case of G25C C29U A45C G58A, the yeast fitness is reported as ≤ 0.5. With G25C C33U C49A U53A the yeast fitness was ≤ 0.5. With G25C C61A C66U the yeast fitness was ≤ 0.5. For G25C A40G C61G G63A A69U, the yeast fitness was ≤ 0.5. For G25C C29U C30U U35C A40C, the yeast fitness was ≤ 0.5. For G25C C27G, the yeast fitness was 0.553. In the case of G25C C33G A43C A57C G63C, the yeast fitness is reported as ≤ 0.5. For G25C G41C C46U C66U, the yeast fitness was ≤ 0.5. With G25C C33A A43C G68A the yeast fitness was ≤ 0.5. With G25A U54A C66A the yeast fitness was ≤ 0.5. G25A G41A G67A showed a yeast fitness of 0.59. G25A C46U A57G showed a yeast fitness of 0.676. With G25A C49A the yeast fitness was 0.691. Variant G25A C31A has a yeast fitness of 0.671. With G25A C31G the yeast fitness was 0.906. G25A C31U showed a yeast fitness of 0.923. In the case of G25A C33G A57G G58A U59C A65U, the yeast fitness is reported as ≤ 0.5. Variant G25A C34A has a yeast fitness of 0.77. Variant G25A C34U has a yeast fitness of 0.574. For G25A C46A G52C G68A, the yeast fitness was ≤ 0.5. For G25C A42U A43G U53C A65G, the yeast fitness was ≤ 0.5. In the case of G25C C27G C46G C55A, the yeast fitness is reported as ≤ 0.5. In the case of G25A C46G A65U, the yeast fitness is reported as 0.788. For G25C C55U, the yeast fitness was 0.916. In the case of G25C C31U A65U, the yeast fitness is reported as 0.726. In the case of G25A C34G C46U U54A, the yeast fitness is reported as ≤ 0.5. Work on G25C G41C yielded a yeast fitness of 0.625. In the case of G25A C33U, the yeast fitness is reported as 0.655. For G25A G41A G51C C60U, the yeast fitness was ≤ 0.5. With G25C C27G U47C the yeast fitness was ≤ 0.5. With G25C C49U U54G the yeast fitness was 0.58. For G25A U47C C60U, the yeast fitness was 0.587. In the case of G25A G67A, the yeast fitness is reported as 0.875. With G25C A43U G50A the yeast fitness was 0.704. For G25C C29G A43G, the yeast fitness was ≤ 0.5. For G25C C29G A43C, the yeast fitness was ≤ 0.5. In the case of G25A C34G G50C C62A, the yeast fitness is reported as ≤ 0.5. In the case of G25C A45G G50A C62G, the yeast fitness is reported as ≤ 0.5. In the case of G25A U32A U53A, the yeast fitness is reported as ≤ 0.5. With G25C C33G C60A the yeast fitness was ≤ 0.5. Variant G25A U53C has a yeast fitness of 0.819. Work on G25A U53A yielded a yeast fitness of 0.741. In the case of G25A C60G G63C, the yeast fitness is reported as 0.548. Work on G25A C49U U59G yielded a yeast fitness of 0.54. With G25C A45C A70C the yeast fitness was 0.677. For G25C C27A C66U, the yeast fitness was ≤ 0.5. In the case of G25A C30G C49U, the yeast fitness is reported as 0.594. G25A C31U G41U gave a yeast fitness of 0.739.
